The source made the active and inactive calls. No cut-off for these calls is given here.
What was measured:
[1] = Antioxidant activity assessed as inhibition of Fe2+-induced phosphatidylcholine oxidation at 200 uM […] by TBARS assay; assay type: functional
[2] = system: 5637; test: Antiproliferative activity in human 5637 cells assessed as inhibition of cell growth incubated for 48 hrs by MTT assay; assay type: functional, cell-based; conditions: Homo sapiens, 5637, 48 h
Outline: (§1)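 Bladder carcinoma 5637 cells in log phase were grown in DMEM with 10% FBS at 37 °C, 5% CO2. They were seeded at 2 x 10^4 per well and treated 24 and 48 h, with DMSO up to 0.5% as vehicle. MTT was added for 3 h and A492 read. Inhibition = (1 − Abs treated/Abs control) x 100. Results are mean ± SEM.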

[3] = Antioxidant activity assessed as DPPH radical scavenging activity at 1 mM incubated for 90 mins; assay type: functional
Outline: (§2)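 Each compound mixed with 0.3 mM DPPH in ethanol. Most tests used 1 mM compound; the concentration curve covered final 0 - 1 mM. Absorbance at 518 nm was read every 30 min for 180 min. BHT served as positive control.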

[4] = Thiol peroxidase-like activity assessed as induction of hydrogen peroxide decomposition at 50 to 250 uM using benzenethiol incubated for 20 mins; assay type: functional
Outline: (§3)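 This is a GPx-mimetic assay using benzenethiol (2.5 mM) instead of glutathione. The mix held ethanol, compound at final 0 - 450 μM or DMSO blank, and hydrogen peroxide (2.3 mM).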

[5] = Thiol peroxidase-like activity assessed as induction of hydrogen peroxide decomposition at 450 uM using benzenethiol incubated for 20 mins; assay type: functional; outline: as §3
[6] = system: Mus musculus; test: Toxicity in Swiss mouse assessed as effect on water intake level at 100 umol/kg, sc measured over 7 days; assay type: organism-based; conditions: in vivo, 168 h
Outline: (§4)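 Adult male Swiss mice were randomized into two groups, n = 4 each. They received a subcutaneous injection of 100 μmol/kg compound or DMSO vehicle (1 mL/kg).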

[7] = Toxicity in Swiss mouse assessed as mortality level at 100 umol/kg, sc measured over 7 days; assay type: organism-based; conditions: in vivo, read-out: Activity; outline: as §4
[8] = Antioxidant activity assessed as DPPH radical scavenging activity at 1 mM measured at 38.7 +/- 8.9 mins; assay type: functional; outline: as §2
[9] = system: Mus musculus; test: Toxicity in Swiss mouse assessed as effect on body weight level at 100 umol/kg, sc measured over 7 days; assay type: organism-based; conditions: in vivo, 168 h; outline: as §4
[10] = system: Mus musculus; test: Toxicity in Swiss mouse assessed as effect on brain to body weight ratio level at 100 umol/kg, sc after 7 days; assay type: organism-based; conditions: in vivo, 168 h; outline: as §4
[11] = Antioxidant activity assessed as DPPH radical scavenging activity at 0.25 mM measured at 104.7 +/- 10.0 mins; assay type: functional; outline: as §2
[12] = system: Mus musculus; test: Toxicity in Swiss mouse assessed as appearance of overt toxic signs at 100 umol/kg, sc measured over 7 days; assay type: organism-based; conditions: in vivo, 168 h; outline: as §4
[13] = system: Mus musculus; test: Toxicity in Swiss mouse assessed as effect on liver to body weight ratio level at 100 umol/kg, sc after 7 days; assay type: organism-based; conditions: in vivo, 168 h; outline: as §4
[14] = Thiol peroxidase-like activity assessed as induction of hydrogen peroxide decomposition at 55 to 225 uM using benzenethiol in presence of thiophenol incubated for 20 mins; assay type: functional; outline: as §3
[15] = system: Mus musculus; test: Renal toxicity in Swiss mouse assessed as effect on urea level at 100 umol/kg, sc after 7 days; assay type: organism-based; conditions: in vivo, 168 h; outline: as §4
[16] = system: Mus musculus; test: Toxicity in Swiss mouse assessed as effect on spleen to body weight ratio level at 100 umol/kg, sc after 7 days; assay type: organism-based; conditions: in vivo, 168 h; outline: as §4
[17] = system: Mus musculus; test: Toxicity in Swiss mouse assessed as effect on kidney to body weight ratio level at 100 umol/kg, sc after 7 days; assay type: organism-based; conditions: in vivo, 168 h; outline: as §4
[18] = Antioxidant activity assessed as DPPH radical scavenging activity at 0.5 mM measured at 77.3 +/- 10.3 mins; assay type: functional; outline: as §2
[19] = system: Mus musculus; test: Renal toxicity in Swiss mouse assessed as effect on creatinine level at 100 umol/kg, sc after 7 days; assay type: organism-based; conditions: in vivo, 168 h; outline: as §4
[20] = system: 5637; test: Cell cycle arrest in human 5637 cells assessed as increase in accumulation at S phase at 12.5 uM by propidium iodide staining based flow cytometry; assay type: functional
Outline: (§5)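 5637 cells were seeded at 1x10^5 and synchronized 24 h in serum-free medium. They were then treated 24 h at 12,5 µM. DNA content was measured by propidium iodide staining with a kit and flow cytometry.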

[21] = Antioxidant activity assessed as inhibition of Fe2+-induced phosphatidylcholine oxidation incubated for 1 hr by TBARS assay; assay type: functional
[22] = system: 5637; test: Antiproliferative activity in human 5637 cells assessed as inhibition of cell growth at 6.25 to 12.5 uM incubated for 24 hrs by MTT assay; assay type: functional; outline: as §1
[23] = system: 5637; test: Cell cycle arrest in human 5637 cells assessed as reduction in accumulation at G1 phase at 12.5 uM by propidium iodide staining based flow cytometry; assay type: functional; outline: as §5
[24] = system: 5637; test: Antiproliferative activity in human 5637 cells assessed as inhibition of cell growth incubated for 24 hrs by MTT assay; assay type: functional, cell-based; conditions: Homo sapiens, 5637, 24 h; outline: as §1
[25] = system: Mus musculus; test: Hepatic toxicity in Swiss mouse assessed as effect on AST level at 100 umol/kg, sc after 7 days; assay type: organism-based; conditions: in vivo, 168 h; outline: as §4
[26] = Toxicity in human leukocytes assessed as reduction in cell viability at 100 uM incubated for 3 hrs; assay type: cell-based
Outline: (§6)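 Human leukocytes were isolated (2 x 10^6/mL) and incubated 3 h in Hank's buffer with 10% human plasma. Controls were DMSO 0.5% vehicle and 1 mM t-butyl hydroperoxide as positive control.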

[27] = system: 5637; test: Cell cycle arrest in human 5637 cells assessed as increase in accumulation at subG1 phase at 12.5 uM by propidium iodide staining based flow cytometry; assay type: functional; outline: as §5
[28] = system: 5637; test: Antiproliferative activity in human 5637 cells assessed as inhibition of cell growth at 6.25 to 12.5 uM incubated for 48 hrs by MTT assay; assay type: functional; outline: as §1
[29] = Antioxidant activity assessed as DPPH radical scavenging activity at 0.1 mM measured at >180 mins; assay type: functional; outline: as §2
[30] = system: Mus musculus; test: Toxicity in Swiss mouse assessed as effect on food intake level at 100 umol/kg, sc measured over 7 days; assay type: organism-based; conditions: in vivo, 168 h; outline: as §4
[31] = system: Mus musculus; test: Hepatic toxicity in Swiss mouse assessed as effect on ALT level at 100 umol/kg, sc after 7 days; assay type: organism-based; conditions: in vivo, 168 h; outline: as §4
[32] = Antioxidant activity assessed as DPPH radical scavenging activity at 0.25 mM measured at 22.5 +/- 0.87 mins; assay type: functional
Outline: (§7)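 DPPH (0.3 mM) in ethanol was mixed with the test compound at final concentrations of 0–1 mM. Absorbance at 518 nm was read every 30 min for 180 min. BHT served as the positive control.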

[33] = Antioxidant activity assessed as DPPH radical scavenging activity at 0.5 mM measured at 21.33 +/- 0.6 mins; assay type: functional; outline: as §7
[34] = Toxicity in human leukocytes assessed as reduction in cell viability at 1 mM incubated for 3 hrs; assay type: cell-based; conditions: 1000 µM; outline: as §6

Q: For `Cc1cn([C@H]2C[C@H](N)[C@@H](C[Se]c3ccc(Cl)cc3)O2)c(=O)[nH]c1=O`, which inhibition [1] is on record?
A: The inhibition was “inactive”.

Q: And the IC50 [2]?
A: Its IC50 is over 100 µM.

Q: And the inhibition [3]?
A: The inhibition was “inactive”.

Q: For `O=c1c2ccccc2[se]n1-c1ccccc1`, which Activity [4] is on record?
A: Its Activity is “Active”.

Q: For `Cc1cn([C@H]2C[C@H](N)[C@@H](C[Se]c3ccccc3)O2)c(=O)[nH]c1=O`, which Activity [5] is on record?
A: The Activity was “Active”.

Q: And the inhibition [1]?
A: Its inhibition is “inactive”.

Q: And the IC50 [2]?
A: Its IC50 is over 100 µM.

Q: And the inhibition [3]?
A: Its inhibition is “inactive”.

Q: What does the source list for `Cc1cn([C@H]2C[C@H](N)[C@@H](C[Te]c3ccccc3)O2)c(=O)[nH]c1=O`?
A: Activity [6]: Non-Toxic; mortality at 168 h [7]: 25%; inhibition [8]: 50%; Activity [9]: Non-Toxic; Activity [10]: Non-Toxic; inhibition [11]: 50%; Activity [12]: Non-Toxic; Activity [5]: Active; Activity [13]: Non-Toxic; Activity [14]: Active; Activity [15]: Non-Toxic; Activity [16]: Non-Toxic; Activity [17]: Non-Toxic; inhibition [18]: 50%; Activity [19]: Non-Toxic; Activity [20]: Active; IC50 [21]: 4.67 µM; growth inhibition (GI) [22]: >50%; inhibition [1]: Active; Activity [23]: Active; IC50 [24]: 6.61 µM; Activity [25]: Non-Toxic; Activity [26]: Non-Toxic; Activity [27]: inactive; growth inhibition (GI) [28]: >50%; inhibition [29]: 50%; IC50 [2]: 7.94 µM; inhibition [3]: Active; Activity [30]: Non-Toxic; Activity [31]: Non-Toxic

Q: Which inhibition [32] does the source give for `Cc1cc(C(C)(C)C)c(O)c(C(C)(C)C)c1` here?
A: Its inhibition is 50%.

Q: And the inhibition [33]?
A: Its inhibition is 50%.

Q: Which Activity [5] does the source give for `COc1ccc([Se]C[C@H]2O[C@@H](n3cc(C)c(=O)[nH]c3=O)C[C@@H]2N)cc1` here?
A: The Activity was “Active”.

Q: What about the inhibition [1] of the same compound?
A: Its inhibition is “inactive”.

Q: And the IC50 [2]?
A: Its IC50 is over 100 µM.

Q: What about the inhibition [3] of the same compound?
A: The inhibition was “inactive”.

Q: Which Activity [5] does the source give for `Cc1ccccc1[Se]C[C@H]1O[C@@H](n2cc(C)c(=O)[nH]c2=O)C[C@@H]1N` here?
A: The Activity was “Active”.

Q: And the inhibition [1]?
A: Its inhibition is “inactive”.

Q: And the IC50 [2]?
A: Its IC50 is over 100 µM.

Q: And the inhibition [3]?
A: Its inhibition is “inactive”.

Q: Which Activity [34] does the source give for `CC(C)(C)OO` [TERT-BUTYL HYDROPEROXIDE] here?
A: The Activity was 40%.

Q: With `Cc1ccc([Se]C[C@H]2O[C@@H](n3cc(C)c(=O)[nH]c3=O)C[C@@H]2N)cc1` as the compound, how does the Activity [5] read?
A: Its Activity is “Active”.

Q: And the inhibition [1]?
A: The inhibition was “inactive”.

Q: And the IC50 [2]?
A: Its IC50 is over 100 µM.

Q: What about the inhibition [3] of the same compound?
A: Its inhibition is “inactive”.

Q: With `c1ccc([Se][Se]c2ccccc2)cc1` as the compound, how does the IC50 [21] read?
A: Its IC50 is 233 µM.

Q: And the Activity [4]?
A: The Activity was “Active”.

Q: What does the source list for `Cc1cn([C@H]2C[C@H](N)[C@@H](CSc3ccc(Cl)cc3)O2)c(=O)[nH]c1=O`?
A: inhibition [1]: inactive; IC50 [2]: > 100 µM; inhibition [3]: inactive

Q: For `COc1ccc(SC[C@H]2O[C@@H](n3cc(C)c(=O)[nH]c3=O)C[C@@H]2N)cc1`, which Activity [5] is on record?
A: The Activity was “Active”.

Q: What about the inhibition [1] of the same compound?
A: Its inhibition is “inactive”.

Q: What about the IC50 [2] of the same compound?
A: The IC50 was over 100 µM.

Q: And the inhibition [3]?
A: The inhibition was “inactive”.

Q: For `Cc1cn([C@H]2C[C@H](N=[N+]=[N-])[C@@H](CO)O2)c(=O)[nH]c1=O` [ZIDOVUDINE], which IC50 [24] is on record?
A: Its IC50 is 129 µM.

Q: With `Cc1ccc(SC[C@H]2O[C@@H](n3cc(C)c(=O)[nH]c3=O)C[C@@H]2N)cc1` as the compound, how does the inhibition [1] read?
A: The inhibition was “inactive”.

Q: And the IC50 [2]?
A: Its IC50 is over 100 µM.

Q: What about the inhibition [3] of the same compound?
A: Its inhibition is “inactive”.

Q: With `Cc1cn([C@H]2C[C@H](N)[C@@H](CSc3ccccc3)O2)c(=O)[nH]c1=O` as the compound, how does the inhibition [1] read?
A: Its inhibition is “inactive”.

Q: And the IC50 [2]?
A: Its IC50 is over 100 µM.

Q: And the inhibition [3]?
A: The inhibition was “inactive”.

Q: With `Cc1c(C)c2c(c(C)c1O)CC[C@@](C)(CCC[C@H](C)CCC[C@H](C)CCCC(C)C)O2` [ALPHA-TOCOPHEROL] as the compound, how does the IC50 [21] read?
A: The IC50 was 35.3 µM.

Source: ChEMBL document CHEMBL4138071, “Synthesis, antioxidant and antitumoral activities of 5'-arylchalcogeno-3-aminothymidine (ACAT) derivatives” (Medchemcomm, 2017)
